Columns and labels:
MCF7 = experiment: Cytotoxicity against human MCF7 cells assessed as growth inhibition measured after 72 hrs by MTT assay; assay type: functional; settings: MCF7, 72 h
How it was run: (§1)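 Cells in log phase were seeded in duplicate at 2500–4000 cells/well in supplemented DMEM (37 °C, 5% CO2). Drug from a 40 mM DMSO stock was added on day 0, 24 h post-plating. Read-out was MTT absorbance at 540 nm after 72 h.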

[1] = Cytotoxicity against human BE(2)-C cells assessed as growth inhibition measured after 72 hrs by MTT assay; assay type: functional; how it was run: as §1
[2] = Cytotoxicity against human SJ-G2 cells assessed as growth inhibition measured after 72 hrs by MTT assay; assay type: functional; settings: SJ-G2, 72 h; how it was run: as §1
[3] = Cytotoxicity against human MIA cells assessed as growth inhibition measured after 72 hrs by MTT assay; assay type: functional; how it was run: as §1
[4] = Cytotoxicity against human H460 cells assessed as growth inhibition measured after 72 hrs by MTT assay; assay type: functional; settings: NCI-H460, 72 h; how it was run: as §1
[5] = Cytotoxicity against mouse SMA cells assessed as growth inhibition measured after 72 hrs by MTT assay
DU-145 = experiment: Cytotoxicity against human DU145 cells assessed as growth inhibition measured after 72 hrs by MTT assay; assay type: functional; settings: DU-145, 72 h; how it was run: as §1
A-431 = experiment: Cytotoxicity against human A431 cells assessed as growth inhibition measured after 72 hrs by MTT assay; assay type: functional; settings: A-431, 72 h; how it was run: as §1
SW480 = experiment: Cytotoxicity against human SW480 cells assessed as growth inhibition measured after 72 hrs by MTT assay; assay type: functional; settings: SW480, 72 h; how it was run: as §1
A2780 = experiment: Cytotoxicity against human A2780 cells assessed as growth inhibition measured after 72 hrs by MTT assay; assay type: functional; settings: A2780, 72 h; how it was run: as §1
HT-29 = experiment: Cytotoxicity against human HT-29 cells assessed as growth inhibition measured after 72 hrs by MTT assay; assay type: functional; settings: HT-29, 72 h; how it was run: as §1

Compound	GI50 (MCF7) [µM]	GI50 [1] [µM]	GI50 [2] [µM]	GI50 [3] [µM]	GI50 [4] [µM]	GI50 [5] [µM]	GI50 (DU-145) [µM]	GI50 (A-431) [µM]	GI50 (SW480) [µM]	GI50 (A2780) [µM]	GI50 (HT-29) [µM]
N#C/C(=C\c1ccc([N+](=O)[O-])cc1)C(=O)c1c[nH]c2ccccc12	35	40	37	46	47	60	59	46	42	48	41
COc1ccc(CNC(=O)/C(C#N)=C/c2ccc(C)cc2)cc1	36	35	39	38	41	42	34	26	34	33	36
COc1ccc(CNC(=O)/C(C#N)=C/c2ccoc2)cc1	7	7	8	8	8	7	7	5	8	6	6
N#C/C(=C\c1cccc2ccccc12)C(=O)NCc1ccc(Cl)c(Cl)c1	8	7	13	8	7	7	12	8	11	7	7
COc1ccc(CNC(=O)/C(C#N)=C/c2ccc(Br)o2)cc1	11	13	13	16	16	14	12	9	14	12	10
COc1ccc(CNC(=O)/C(C#N)=C/c2ccc(Cl)cc2)cc1	11	12	11	16	14	17	7	6	10	7	7
N#C/C(=C\c1ccc2ccccc2c1)C(=O)NCc1ccc(Cl)c(Cl)c1	29	40	49	44	> 100	64	77	50	50	44	44
COc1ccc(CNC(=O)/C(C#N)=C/c2ccco2)cc1	27	24	31	34	32	33	29	16	31	24	22
COc1ccc(/C=C(\C#N)C(=O)NCc2ccc(Cl)c(Cl)c2)cc1	45	93	> 100	79	> 100	> 100	70	90	95	86	> 100
COc1ccc(CNC(=O)/C(C#N)=C/c2ccccc2)cc1	18	15	17	24	18	16	13	9	14	9	9
COc1ccc(CNC(=O)/C(C#N)=C/c2cccc3ccccc23)cc1	16	14	15	15	15	15	16	15	14	16	13
COc1ccc(CNC(=O)/C(C#N)=C/c2cc(Br)co2)cc1	20	36	23	65	> 100	> 100	61	14	> 100	28	36
N#C/C(=C\c1ccccc1)C(=O)NCc1ccc(Cl)c(Cl)c1	29	32	43	47	61	43	71	43	49	49	70
N#C/C(=C\c1c(F)c(F)c(F)c(F)c1F)C(=O)c1ccc[nH]1	23	14	23	25	31	> 100	> 100	64	> 100	64	224
COc1ccc(CNC(=O)/C(C#N)=C/c2ccc(C)o2)cc1	21	21	75	51	> 100	69	39	58	29	60	92
COc1ccc(CNC(=O)/C(C#N)=C/c2ccc(-c3ccccc3)o2)cc1	3	> 100	> 100	> 100	> 100	> 100	> 100	> 100	> 100	> 100	56
COc1ccc(CNC(=O)/C(C#N)=C/c2ccc(Cl)o2)cc1	9	11	13	15	15	14	12	9	13	9	9
N#C/C(=C\c1ccc(Cl)cc1)C(=O)NCc1ccc(Cl)c(Cl)c1	21	31	30	31	33	33	30	30	30	32	33
N#C/C(=C\c1c[nH]c2ccccc12)C(=O)c1c[nH]c2ccccc12	11	12	13	14	7.6	15	17	7.6	8.3	9.3	6
N#C/C(=C\c1c(F)c(F)c(F)c(F)c1F)C(=O)c1c[nH]c2ccccc12	13	10	14	21	35	20	30	19	18	11	18
N#C/C(=C\c1ccc[nH]1)C(=O)NCc1ccc(Cl)c(Cl)c1	6	43	> 50	> 50	> 50	> 50	> 50	> 50	> 50	> 50	85
N#C/C(=C\c1ccco1)C(=O)NCc1ccc(Cl)c(Cl)c1	20	> 50	> 50	> 50	> 50	38	24	> 50	> 50	> 50	20

Reference: ChEMBL document CHEMBL2331240, “Focused library development of 2-phenylacrylamides as broad spectrum cytotoxic agents” (2013)
